The source made the active and inactive calls.
Assays:
[1] = species: Mus musculus; assay: Anticonvulsant activity against CF1 mouse assessed as protection against PTZ-induced convulsions for 60 mins; type: functional, organism-based
Method in brief: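 Male adult CF1 mice (n = 10/group) dosed i.p.; 30 min later pentylenetetrazol 88 mg/kg s.c. Each mouse placed alone in an acrylic chamber and watched 60 min for clonic convulsions lasting over 3 s. Read-out is the fraction of mice convulsing, analysed by Fisher's exact test.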

[2] = test system: Mus musculus; assay: Antidepressant activity in CF1 mouse assessed as decrease in duration of immobility at 3 mg/kg during final 4 mins of the 6 mins session by forced swimming test; type: functional
Method in brief: (§1)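 Male adult CF1 mice given i.p. doses in saline (pH 7.0), N = 10. Each mouse swam 6 min in a 30 cm-diameter cylinder holding 20 cm of water at 25 ± 1 °C. Immobility was timed over the last 4 min. Values are mean ± SEM, analysed by ANOVA against saline.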

[3] = test system: Mus musculus; assay: Antidepressant activity in CF1 mouse assessed as decrease in duration of immobility at 7.5 mg/kg during final 4 mins of the 6 mins session by forced swimming test; type: functional; method in brief: as §1
[4] = test system: Mus musculus; assay: Anxiolytic activity against CF1 mouse assessed as suppression of oxotremorine-treated tremors at 3 mg/kg; type: functional, organism-based; design: dose 3 mg/kg
Method in brief: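 Mice received treatment i.p. 30 min before oxotremorine 0.5 mg/kg in saline. Each mouse was then placed alone in a transparent cage immediately after injection and tremor was scored. Data given as median (interquartile range); Kruskal–Wallis then Mann–Whitney U against saline + oxotremorine.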

[5] = test system: Mus musculus; assay: Anxiolytic activity against CF1 mouse assessed as suppression of oxotremorine-treated tremors at 7.5 mg/kg; type: functional, organism-based; design: dose 7.5 mg/kg
Method in brief: (§2)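 Male CF1 mice were given the test drug i.p. in saline 30 min before oxotremorine 0.5 mg/kg. Each mouse was then placed alone in an acrylic cage for observation of tremor. Values are median (interquartile range), analysed by Kruskal–Wallis then Mann–Whitney U against saline + oxotremorine.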

[6] = test system: Mus musculus; assay: Anxiolytic activity against CF1 mouse assessed as suppression of oxotremorine-treated tremors at 10 mg/kg; type: functional, organism-based; design: dose 10 mg/kg; method in brief: as §2
[7] = test system: Mus musculus; assay: Anxiolytic activity against CF1 mouse assessed as suppression of oxotremorine-treated tremors at 30 mg/kg; type: functional, organism-based; design: dose 30 mg/kg; method in brief: as §2
[8] = test system: Mus musculus; assay: Anxiolytic activity against CF1 mouse assessed as suppression of oxotremorine-treated tremors at 100 mg/kg; type: functional, organism-based; design: dose 100 mg/kg; method in brief: as §2
[9] = test system: Mus musculus; assay: Effect on short term memory of CF1 mouse assessed as reduction in latency during aquisition at 100 mg/kg by passive avoidance test; type: functional
Method in brief: (§3)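 Step-down inhibitory avoidance in male CF1 mice with i.p. dosing 30 min before training. Stepping down during training gave a 0.3 mA scrambled foot shock for 15 s. The latency to step down during training was recorded, with no exclusion criterion applied. N = 20 per group; values are median (interquartile range).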

[10] = test system: Mus musculus; assay: Effect on short term memory of CF1 mouse assessed as reduction in step down latency at 7.5 mg/kg by passive avoidance test; type: functional
[11] = test system: Mus musculus; assay: […] of CF1 mouse assessed as reduction in step down latency at 10 mg/kg by passive avoidance test; type: functional
[12] = test system: Mus musculus; assay: Effect on long term memory of CF1 mouse assessed as reduction in latency during aquisition at 7.5 mg/kg by passive avoidance test; type: functional; method in brief: as §3
[13] = test system: Mus musculus; assay: Effect on long term memory of CF1 mouse assessed as reduction in latency during aquisition at 100 mg/kg by passive avoidance test; type: functional; method in brief: as §3
[14] = test system: Mus musculus; assay: Effect on long term memory of CF1 mouse assessed as reduction in step down latency at 100 mg/kg by passive avoidance test; type: functional
Method in brief: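 Step-down inhibitory avoidance in male CF1 mice dosed i.p. immediately after training, during which a 0.3 mA foot shock for 15 s followed stepping down. Test step-down latency was recorded 24 h later without shock, with a 300 s cutoff. N = 20 per group; values are median (interquartile range).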

[15] = test system: Mus musculus; assay: Anxiolytic activity against CF1 mouse assessed as reduction in number in crossings at 200 mg/kg after 30 mins by hole-board assay; type: functional, organism-based; design: dose 200 mg/kg
Method in brief: (§4)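 Hole-board set 15 cm high and divided into 16 squares, with photocells counting head-dips. Male CF1 mice were dosed i.p. and placed centrally 30 min later under dim light. Over 5 min, head-dips, rearings and squares crossed were counted. Values are mean ± SEM (N = 15), analysed by one-way ANOVA then SNK.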

[16] = test system: Mus musculus; assay: Anxiolytic activity against CF1 mouse assessed as reduction in number in head dips at 200 mg/kg after 30 mins by hole-board assay; type: functional, organism-based; design: dose 200 mg/kg; method in brief: as §4
[17] = test system: Mus musculus; assay: Anxiolytic activity against CF1 mouse assessed as increase in number of crossings at 7.5 mg/kg after 30 mins by hole-board assay; type: functional, organism-based; design: dose 7.5 mg/kg; method in brief: as §4
[18] = test system: Mus musculus; assay: Anxiolytic activity against CF1 mouse assessed as increase in number of head dips at 7.5 mg/kg after 30 mins by hole-board assay; type: functional, organism-based; design: dose 7.5 mg/kg; method in brief: as §4
[19] = test system: Mus musculus; assay: Anxiolytic activity against CF1 mouse assessed as increase in number of head dips at 15 mg/kg after 30 mins by hole-board assay; type: functional, organism-based; design: dose 15 mg/kg; method in brief: as §4
[20] = test system: Mus musculus; assay: Anxiolytic activity against CF1 mouse assessed as increase in number of rearings at 15 mg/kg after 30 mins by hole-board assay; type: functional, organism-based; design: dose 15 mg/kg; method in brief: as §4
[21] = test system: Mus musculus; assay: Anxiolytic activity against CF1 mouse assessed as increase in number of rearings at 7.5 mg/kg after 30 mins in presence of ritanserin by hole-board assay; type: functional, organism-based; design: dose 7.5 mg/kg
Method in brief: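 Male CF1 mice received ritanserin 2 mg/kg i.p. in 10% DMSO 30 min before the test drug at 7.5 mg/kg i.p. The 5 min hole-board session began 30 min later, counting head-dips, crossings and rearings. Values are mean ± SEM (N = 8-14), analysed by ANOVA/SNK.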

[22] = test system: Mus musculus; assay: Anxiolytic activity against CF1 mouse assessed as increase in latency to enter in the dark compartment 7.5 mg/kg for 5 mins; type: functional, organism-based; design: dose 7.5 mg/kg
Method in brief: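 Light/dark box with a black, room-lit small compartment and a white large compartment lit at 400 lx. Male CF1 mice were acclimated at least 1 h under dim red light and dosed i.p. 30 min before testing. Recorded were latency to first entry and time spent in the light area. Values are mean ± SEM (N = 19-22), analysed by one-way ANOVA then SNK.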

[23] = test system: Mus musculus; assay: Anxiolytic activity against CF1 mouse assessed as increase in time spent in light compartment at 7.5 mg/kg in presence of ritanserin for 5 mins; type: functional, organism-based; design: dose 7.5 mg/kg
Method in brief: (§5)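 Male CF1 mice received ritanserin 2 mg/kg i.p. (in 10% DMSO) 30 min before the test drug at 7.5 mg/kg i.p. The light/dark test followed 30 min later, scoring latency to first entry and time in the light compartment. Values are mean ± SEM (N = 8-10), analysed by one-way ANOVA/SNK.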

[24] = test system: Mus musculus; assay: Anxiolytic activity against CF1 mouse assessed as increase in latency to enter in the dark compartment 7.5 mg/kg in presence of ritanserin for 5 mins; type: functional, organism-based; design: dose 7.5 mg/kg; method in brief: as §5
[25] = test system: Mus musculus; assay: Potentiation of pentobarbital-induced sleeping time in CF1 mouse at 100 mg/kg; type: functional, organism-based; design: dose 100 mg/kg
Method in brief: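 Male CF1 mice (N = 9-12) were dosed i.p. and given sodium pentobarbital 40 mg/kg i.p. 30 min later. Sleeping time was recorded as the interval from loss to recovery of the righting reflex. Values are mean ± SEM, analysed by ANOVA against controls.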

[26] = test system: Mus musculus; assay: Effect on locomotory activity in CF1 mouse assessed as change in spontaneous activity at 3 to 30 mg/kg; type: functional, organism-based
Method in brief: (§6)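 Mice were habituated singly for 10 min in photocell activity cages and then dosed i.p. Diazepam was given in 10% propylene glycol. After 30 min, crossings were recorded for 15 min. n = 10–16, ANOVA then SNK.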

[27] = test system: Mus musculus; assay: Effect on locomotory activity in CF1 mouse assessed as change in spontaneous activity at 0.75 and 0.85 mg/kg; type: functional, organism-based; design: dose 0.85 mg/kg; method in brief: as §6

COC(=O)C1=CO[C@@H](O[C@H]2O[C@H](CO)[C@@H](O)[C@H](O)[C@H]2O)[C@@H]2C([C@@H]3NCCc4c3[nH]c3ccccc43)=CC[C@H]12 [PSYCHOLLATINE]
Activity [1]: inactive
Activity [2]: 48.88 s
Activity [3]: 56.41 s
Activity [4]: Active
Activity [5]: Active
Activity [6]: Active
Activity [7]: Active
Activity [8]: Active
Activity [9]: 6.8 s
Activity [10]: 9.6 s
Activity [11]: 11.55 s
Activity [12]: 13.4 s
Activity [13]: 5 s
Activity [14]: 9.5 s
Activity [15]: Active
Activity [16]: Active
Activity [17]: Active
Activity [18]: Active
Activity [19]: Active
Activity [20]: Active
Activity [21]: inactive
Activity [22]: Active
Activity [23]: inactive
Activity [24]: inactive
Activity [25]: Active
Activity [26]: inactive
Activity [27]: inactive

From ChEMBL document CHEMBL1158703, “Psychopharmacological profile of the alkaloid psychollatine as a 5HT2A/C serotonin modulator” (2005)
